CHO parental Ca – ATP-evoked calcium signal inhibitors, parental CHO, primary screen, counter-screen for OX1R antagonist project, cell-based, fluorescence, Fluo-8 calcium dye. parental CHO-K1, ATP-induced calcium, Fluo-8 fluorescence. inhibition, % at 5.6 µM. hit rate 0.63% among 330,000;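 active means inhibition above that plate's mean sample inhibition plus 3 SD, cut at about 26% in these data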;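 further: 0% = ATP-challenged DMSO wells and 100% = DMSO wells without ATP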
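Material – parental CHO cells · Reagent – ATP stimulus · Compound – single nominal dose of 5.6 µM per compound · Detection – Fluo-8 fluorescence · Read-out basis – percent inhibition of calcium signal · Controls – ATP-challenged DMSO wells low, unchallenged DMSO wells high · Repeats – no replicates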
TAAR1 agonist – human TAAR1 agonists, primary screen, Fluo-8 calcium fluorescence, CHO RD-HGA16 cells | Trace amine-associated receptor 1 (Homo sapiens), Q96RJ0 | vehicle wells 0%, saturating PEA agonist 100% | activation, % at 3 µM | hit rate 0.99% among 360,000;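 active means activation above the mean activation of all test compounds in the run plus 3 SD, cut at about 38% in these data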
Target sequence (Q96RJ0 whole entry, looked up): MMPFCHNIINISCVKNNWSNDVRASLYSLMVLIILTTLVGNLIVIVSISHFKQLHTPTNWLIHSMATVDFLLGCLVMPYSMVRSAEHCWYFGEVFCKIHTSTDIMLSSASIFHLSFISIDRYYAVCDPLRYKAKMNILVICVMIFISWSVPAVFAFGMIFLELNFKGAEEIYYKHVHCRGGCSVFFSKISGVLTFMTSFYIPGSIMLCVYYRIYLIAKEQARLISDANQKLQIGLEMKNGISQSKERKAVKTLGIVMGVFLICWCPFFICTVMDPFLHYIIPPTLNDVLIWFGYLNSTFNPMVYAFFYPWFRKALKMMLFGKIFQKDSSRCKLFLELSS
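Assay system: CHO-derived RD-HGA16 cells with stable Gα16 and human TAAR1; timing: 17-24 h seeding, 75 min 37 °C dye, 30 min RT; read-out: % activation from peak over basal fluorescence ratio, DMSO-to-PEA scaled; measured by: kinetic Fluo-8 calcium fluorescence; benchmarks: low control DMSO, high control PEA (EC100); doses: 3 µM single concentration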
TAAR1 antag – human TAAR1 antagonists, primary screen, Fluo-8 calcium fluorescence, CHO RD-HGA16 cells | Trace amine-associated receptor 1 (Homo sapiens), Q96RJ0 | antagonist | inhibition, % at 3 µM | hit rate 1.5% among 360,000;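 active means inhibition above a per-plate cutoff, the mean inhibition of test compounds on that plate plus 3 SD, cut at about 49% in these data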;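 further: 0% = DMSO plus EC80 beta-PEA response and 100% = DMSO alone without agonist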
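Assay system: CHO-derived RD-HGA16 cells stably expressing human TAAR1 plus Gα16. Timing: 140 s kinetic read after compound, 140 s after agonist. Technique: kinetic Fluo-8 calcium fluorescence measurement. Measure: % inhibition of agonist calcium response.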
GPR7 antagonist – GPR7 receptor antagonists, primary screen, cell-based, fluorescence, single concentration. GPR7-expressing cells, fluorescence antagonist assay. hit rate 1.1% among 290,000. inhibition, % at 4.4 µM. AID 1861, 2009; in the data active means inhibition above about 16%, passing the limit was not always enough;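 further: cells stimulated with the agonist NPW; 0% = agonist with vehicle and 100% = vehicle without agonist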
Target sequence (P48145 whole entry, looked up): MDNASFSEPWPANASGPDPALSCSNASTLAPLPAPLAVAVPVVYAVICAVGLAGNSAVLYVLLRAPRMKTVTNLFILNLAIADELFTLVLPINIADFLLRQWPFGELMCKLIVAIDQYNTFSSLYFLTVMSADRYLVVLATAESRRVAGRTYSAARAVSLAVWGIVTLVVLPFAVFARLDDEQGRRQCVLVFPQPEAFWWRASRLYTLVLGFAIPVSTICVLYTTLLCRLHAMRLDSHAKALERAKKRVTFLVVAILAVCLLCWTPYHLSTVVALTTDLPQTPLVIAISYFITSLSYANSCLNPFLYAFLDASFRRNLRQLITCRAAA
OX1R antag-1 – antagonists of human orexin 1 receptor (OX1R). hit rate 1.8% among 330,000. Orexin/Hypocretin receptor type 1 (Homo sapiens), O43613. OX1R-expressing cells, FRET antagonist read-out. inhibition, % at 6.6 µM; in the data active means inhibition mostly above about 38%, no sharp cut-off; inactive means mostly below about 40%;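 further: 0% = agonist challenge alone and 100% = reference antagonist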
OX1R antag-2 – OX1R (HCRTR1) antagonists, primary screen, fluorescence, CHO/OX1R cells, Fluo-8 calcium, orexin A. Orexin/Hypocretin receptor type 1 (Homo sapiens), O43613. Fluo-8 calcium fluorescence. inhibition, % at 5 µM. hit rate 0.43% among 330,000. AID 434989, 2010;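 active means inhibition above its plate's threshold, mean inhibition of all tested compounds on the plate plus 3 SD, cut at about 37% in these data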;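 further: 0% = orexin A challenge wells and 100% = SB-334867-A antagonist wells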
An asterisk follows results filed as active; x = not tested or not shown. This is a sample that favours compounds with a hit; in the whole collection about 4.6% have one here.

SMILES | CHO parental Ca | TAAR1 agonist | TAAR1 antag | GPR7 antagonist | OX1R antag-1 | OX1R antag-2
CC1(c2ccccc2)NC(=O)N(CC(=O)Nc2ccc(S(=O)(=O)Nc3ncccn3)cc2)C1=O (stereo not given) | 0 | 0 | -7 | x | 6 | -8
COc1ccc(-c2cc(C(=O)Nc3ccc(C(N)=O)cc3)c3ccccc3n2)cc1OC | -12 | 12 | 54* | -6 | 10 | 3
NN1C(=O)/C(=C2/Sc3ccccc3N2CCCS(=O)(=O)O)SC1=S | 9 | 1 | -7 | 14 | 38* | 2
O=[N+]([O-])c1ccc2nc(-c3ccc(Cl)cc3)n(OCc3ccccc3)c2c1 | -11 | 39* | 18 | 4 | 15 | -5
CN1C(=O)C2(Nc3ccccc3-c3nc4ccccc4n32)c2ccccc21 (stereo not given) | -8 | 4 | -7 | 3 | 18 | -11
N#Cc1ccc(C=NN2CCCCCC2)cc1 | x | 2 | -2 | x | x | x
CC1(C)C(C=C(Cl)Cl)C1C(=O)N1CCN(c2ccccc2)CC1 (stereo not given) | -25 | 4 | -10 | -14 | -1 | 3
COc1cc(CN2C(=O)C(CCc3ccccc3)ON=C2c2cnccn2)cc(OC)c1 (stereo not given) | x | 2 | 50* | x | x | x
CN1CCN(c2ccccc2NC(=O)c2cccc(OCc3ccccc3)c2)CC1 | -22 | 8 | 0 | 18* | 9 | -14
Cn1nc(C(C)(C)C)cc1C(=O)NCc1cc(F)cc2c1OCOC2 | 23 | 9 | 50* | 1 | 14 | 29
Cc1cc2oc(=O)cc(CN3CCN(Cc4ccc5c(c4)OCO5)CC3)c2cc1C | 100* | 7 | 21 | -15 | 19 | -28
CCN(c1ccccc1)S(=O)(=O)c1ccc(OC)c(NC(=O)CN2C(=O)NC(C)(C)C2=O)c1 | -8 | 0 | 5 | x | 1 | -9
CN1CCN(C(=O)/C=C/c2ccc([N+](=O)[O-])cc2)CC1 | -10 | 1 | 15 | -5 | 61* | -7
COC(=O)[C@@]12C[C@@H](CC(=O)NCC3CCCCC3)C(=O)N(CCc3ccc(OC)c(OC)c3)C1=CCC(C)(C)C2 | x | 1 | -21 | x | x | x
Cc1ccc(NC(=O)Cn2nc(C)c3ccccc3c2=O)cc1F | -20 | 5 | 3 | 19* | 27 | -28
CN(C)/C=C/C(=O)c1ncc(C(F)(F)F)cc1Cl | -5 | -3 | 18 | -3 | 12 | -19
CCCCOC(=O)CCn1c(=S)oc2ccccc21 | -7 | 44* | 25 | -1 | 6 | -42
Cc1cc(C)c(C)c(S(=O)(=O)N2CCCN(C)CC2)c1C | -3 | 3 | -10 | -9 | 9 | -11
CCOCCCNc1nc2c(C)cccn2c(=O)c1/C=C1\SC(=S)N(C(C)CC)C1=O (stereo not given) | 26 | 12 | -2 | -7 | 0 | 45*
O=C(CC1S/C(=N/N=C/c2c[nH]c3ccccc23)NC1=O)Nc1ccccc1 (stereo not given) | 7 | 5 | 18 | 18* | 14 | 1
CN1CCN(c2ccc([N+](=O)[O-])cc2S(=O)(=O)N2CCOCC2)CC1 | 1 | 9 | 6 | 3 | 94* | -13
COc1ccc(/C=C/C(=O)c2cc(F)ccc2OC(=O)c2ccc(OC)c(OC)c2)cc1OC | 12 | 8 | 29 | 8 | 25 | -14
O=C(N[C@H](C(=O)N1CCC[C@H]1C(=O)NC1CCCC1)C1CCCCC1)c1ccc(Cl)cc1Cl | x | -1 | -14 | x | x | x
CCC1CCCCN1C(=O)COC(=O)CSc1ccc(C(N)=O)cc1[N+](=O)[O-] (stereo not given) | -17 | 5 | -11 | x | 20 | -12
CCOc1cccc2c1OC1(C)CC2NC(=O)N1c1cccc(Cl)c1 (stereo not given) | -4 | 12 | 15 | -9 | 44* | -8
SMILES | CHO parental Ca | TAAR1 agonist | TAAR1 antag | GPR7 antagonist | OX1R antag-1 | OX1R antag-2
COc1ccc(/C=C2\SC(=O)N(CCNC(=O)Cc3coc4cc(C)ccc34)C2=O)cc1OC | -32 | -1 | 18 | -22 | 54* | 6
O=C(Cc1ccccc1)Nc1cccc(-c2nc3ncccc3o2)c1 | -18 | 15 | 24 | -9 | 16 | -16
O=C(COC(=O)Cc1ccccc1[N+](=O)[O-])NNC(=O)c1ccc([N+](=O)[O-])cc1 | -5 | 3 | -11 | x | 36* | -13
O=C(NCc1ccccc1)[C@@H]1CCCN1C(=O)[C@H]1CCCN1C(=O)c1ccccc1Cl | x | 3 | -13 | x | x | x
CCOc1ccc(C(=O)N2CCSC2=S)cc1 | 0 | 4 | -19 | -8 | 16 | -7
N#Cc1ccccc1Sc1ccccc1C(=O)Nc1ccc2ccccc2c1 | 2 | 1 | 30 | 7 | 58* | 3
CCC(C(=O)OCC(=O)Nc1c(C)nn(-c2ccccc2)c1C)c1ccccc1 (stereo not given) | -23 | 9 | 35 | x | 13 | -29
COc1cc(CNC2CCCCCC2)cc(OC)c1O | 0 | 4 | -2 | -13 | 8 | 3
NC(=S)N1OC[C@@H]2COc3ccc4ccccc4c3[C@@H]21 | 0 | 4 | 13 | 16* | 8 | 13
CCn1nnc(NC(=O)c2ccc([N+](=O)[O-])o2)n1 | -4 | 4 | -23 | -9 | 69* | -3
CCCCNc1cccc2c1S(=O)(=O)N[C@@H](CC(C)C)CO2 | x | 0 | -13 | x | x | x
COC(=O)c1cc2c(c3c4ccccc4n(S(=O)(=O)c4ccc(C)cc4)c13)C(=O)N(C)C2 | x | -2 | -16 | x | x | x
CCN(CC(=O)Nc1ccc2c(c1)OCCO2)C(=O)/C=C/c1cc(Br)ccc1OC | x | 0 | -31 | x | x | x
COc1ccc(NS(=O)(=O)c2ccc(C(=O)N3CCN(c4ccc(F)cc4)CC3)cc2)cc1 | 27* | 17 | 43 | x | 8 | 34
C=CCn1c(SCc2ccc(C#N)cc2)nnc1-c1cccc(Cl)c1 | -11 | 2 | 23 | -7 | 50 | -8
CCN1CCN(C(CCc2ccccc2)C(=O)NC2CCCCC2)CC1 (stereo not given) | x | 1 | -12 | x | x | x
Cc1cc(C)c2c(=O)n3c(nc2c1)C(Cc1ccccc1)NC(=O)c1cc2ccccc2cc1-3 (stereo not given) | x | 0 | -31 | x | x | x
CCc1ccc(-n2cccc2/C=C2/C(=N)N3C(=NC2=O)SN=C3S(C)(=O)=O)cc1 | -3 | 1 | 57* | 1 | 66* | -1
Cc1c(NC(=O)COC(=O)CSc2ccc(C(N)=O)cc2[N+](=O)[O-])c(=O)n(-c2ccccc2)n1C | -4 | 7 | -24 | 7 | 71* | 2
CCC1CCCCN1S(=O)(=O)c1ccc(NC(=O)c2ccncc2)cc1 (stereo not given) | 42* | 12 | 18 | 19 | 27 | 20

Assay outcomes from PubChem.
